The nature of experiment [1]: In vitro binding affinity towards FBP aldolase from rabbit. Details: species or system Oryctolagus cuniculus. The method in brief: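 Rabbit muscle class I aldolase, FBP substrate. Cleavage product DHAP was followed spectrophotometrically at 340 nm through NADH consumption, using a 300-fold excess of glycerophosphate dehydrogenase as coupling enzyme. Medium was 0.1 M triethanolamine–HCl pH 7.6 with 1 mM EDTA.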

Experiment [2] in a line: (§1) In vitro binding affinity towards FBP aldolase from Bacillus subtilis. The method in brief: (§2)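 B. subtilis class II aldolase. FBP cleavage was followed by reducing the DHAP formed with a 300-fold excess of glycerophosphate dehydrogenase and reading NADH consumption at 340 nm. Medium was 0.1 M glycylglycine buffer, pH 7.4, without 2-mercaptoethanol. Inhibition was analysed with FBP as substrate.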

Experiment [3] is described as follows: In vitro binding affinity towards FBP aldolase from yeast. Details: species or system Saccharomyces cerevisiae. The method in brief:
(§3)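 Yeast aldolase was partly purified after French-press cell disruption (specific activity 5.5 U/mg). DHAP from FBP cleavage was coupled to glycerophosphate dehydrogenase (300-fold excess), with NADH loss monitored at 340 nm. Buffer was 0.1 M glycylglycine, pH 7.4, with 0.01 M 2-mercaptoethanol. FBP served as substrate.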

The species entered for experiment [4] is Oryctolagus cuniculus. The experiment is described as follows: Selectivity (Ki rabbit /Ki yeast) of inhibitors for class II versus class I FBP aldolase.
The species entered for experiment [5] is Oryctolagus cuniculus. The experiment is described as follows: Selectivity (Ki rabbit /Ki B:subtilis) of inhibitors for class II versus class I FBP aldolase.
The test system of experiment [6] is Saccharomyces cerevisiae. As to the kind of experiment: Enzymatic kinetics (Km) constant towards FBP aldolase from yeast. Put shortly: as §3
Experiment [7] deals with Bacillus subtilis. As to the kind of experiment: Enzymatic kinetics (Km) constant towards FBP aldolase from Bacillus subtilis. Put shortly:
as §2

The species entered for experiment [8] is Oryctolagus cuniculus. The experiment is described as follows: Enzymatic kinetics (Km) constant towards FBP aldolase from rabbit. The method in brief:
(§4)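 Rabbit muscle class I aldolase was assayed in 0.1 M triethanolamine–HCl, pH 7.6, with 1 mM EDTA. DHAP released from FBP was measured through a coupled reaction with a 300-fold excess of glycerophosphate dehydrogenase, following NADH consumption spectrophotometrically at 340 nm.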

Experiment [9] in a line: In vitro binding towards FBP aldolase from rabbit. Set-up: species or system Oryctolagus cuniculus. Put shortly:
as §4

Experiment [10] in a line: as §1. Put shortly:
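Class II aldolase from Bacillus subtilis with FBP as substrate. DHAP formed was measured at 340 nm as NADH consumption, coupled to a 300-fold excess of glycerophosphate dehydrogenase. Medium was 0.1 M glycylglycine buffer pH 7.4, without 2-mercaptoethanol.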
The source holds these as a separate data set.

For four compounds, Ki, Selectivity and Km results are on record in ChEMBL document CHEMBL1146767, “New highly selective inhibitors of class II fructose-1,6-bisphosphate aldolases” (Bioorg Med Chem Lett, 2004).

Molecules are shown by their SMILES.

Regarding `N/C(COP(=O)(O)O)=N/O`, the Ki (in general, the equilibrium dissociation constant of an inhibitor or competing ligand from its target) in experiment [1] was > 1000 µM; in [2], 3.3 µM; in experiment [3] it was 2.3 µM. In addition, the Selectivity in [4] is > 435; in [5], > 303.

Consider `O=P(O)(O)OC[C@H]1O[C@](O)(COP(=O)(O)O)[C@@H](O)[C@@H]1O`, for which the results for the Km in experiment [6], in experiment [7] and in experiment [8] were 450 µM, 2000 µM and 55 µM, respectively.

As for `O=C(COP(=O)(O)O)NO` [PHOSPHOGLYCOLOHYDROXAMATE], the values for the Ki in experiment [3] and in [9] were 0.01 µM and 1 µM, respectively. For the same compound, the Selectivity in [4] came out at 100.

In the case of `NNC(=O)COP(=O)(O)O` [PHOSPHORIC ACID MONOHYDRAZINOCARBONYLMETHYL ESTER], the inhibition constant Ki in experiment [1] was determined as 370 µM; in experiment [3] it was 0.34 µM; in experiment [10], 670 µM. For the same compound, the Selectivity in experiment [4] worked out at 1090; in experiment [5] it was 552.
